This is an account of results in ChEMBL document CHEMBL3632540, “Ynamide Click chemistry in development of triazole VEGFR2 TK modulators” (Eur J Med Chem, 2015).

The target of assay [1] is Vascular endothelial growth factor receptor 2 (Homo sapiens, UniProt P35968). Nature of the assay: Inhibition of GST-tagged human recombinant VEGFR2 kinase expressed in Sf9 insect cells by radiometric protein kinase assay. The essentials:
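Human VEGFR2 kinase made as GST fusion in Sf9 cells, purified on GSH-agarose, purity checked by SDS-PAGE/silver stain, identity confirmed by mass spectrometry.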

Assay [2] in a line: Cytotoxicity against human HuH7 cells incubated for 72 hrs by SRB assay. The class given is functional, cell-based, Huh-7. The essentials: (§1)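 HCC lines kept in DMEM with 10% FBS, L-glutamine, nonessential amino acids and penicillin/streptomycin at 37 °C, 5% CO2, STR-authenticated. Seeded at 2000 cells/well (Huh7) or 1000 cells/well (Mahlavu); serial dilutions added 24 h later, DMSO control. After 72 h, TCA-fixed, SRB-stained, dye solubilized in 10 mM Tris base, A515 read. Triplicates, normalized to DMSO.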
In general terms: The SRB assay estimates cell density from bound dye.

Assay [3] is described as follows: Cytotoxicity against human Mahlavu cells incubated for 72 hrs by SRB assay. The class given is functional, cell-based. The essentials:
as §1

[4] abbreviates: Homo sapiens, Huh-7, 72 h, read-out: IC50.

Vascular endothelial growth factor receptor 2, sequence (P35968 whole entry, the tested form may be a part): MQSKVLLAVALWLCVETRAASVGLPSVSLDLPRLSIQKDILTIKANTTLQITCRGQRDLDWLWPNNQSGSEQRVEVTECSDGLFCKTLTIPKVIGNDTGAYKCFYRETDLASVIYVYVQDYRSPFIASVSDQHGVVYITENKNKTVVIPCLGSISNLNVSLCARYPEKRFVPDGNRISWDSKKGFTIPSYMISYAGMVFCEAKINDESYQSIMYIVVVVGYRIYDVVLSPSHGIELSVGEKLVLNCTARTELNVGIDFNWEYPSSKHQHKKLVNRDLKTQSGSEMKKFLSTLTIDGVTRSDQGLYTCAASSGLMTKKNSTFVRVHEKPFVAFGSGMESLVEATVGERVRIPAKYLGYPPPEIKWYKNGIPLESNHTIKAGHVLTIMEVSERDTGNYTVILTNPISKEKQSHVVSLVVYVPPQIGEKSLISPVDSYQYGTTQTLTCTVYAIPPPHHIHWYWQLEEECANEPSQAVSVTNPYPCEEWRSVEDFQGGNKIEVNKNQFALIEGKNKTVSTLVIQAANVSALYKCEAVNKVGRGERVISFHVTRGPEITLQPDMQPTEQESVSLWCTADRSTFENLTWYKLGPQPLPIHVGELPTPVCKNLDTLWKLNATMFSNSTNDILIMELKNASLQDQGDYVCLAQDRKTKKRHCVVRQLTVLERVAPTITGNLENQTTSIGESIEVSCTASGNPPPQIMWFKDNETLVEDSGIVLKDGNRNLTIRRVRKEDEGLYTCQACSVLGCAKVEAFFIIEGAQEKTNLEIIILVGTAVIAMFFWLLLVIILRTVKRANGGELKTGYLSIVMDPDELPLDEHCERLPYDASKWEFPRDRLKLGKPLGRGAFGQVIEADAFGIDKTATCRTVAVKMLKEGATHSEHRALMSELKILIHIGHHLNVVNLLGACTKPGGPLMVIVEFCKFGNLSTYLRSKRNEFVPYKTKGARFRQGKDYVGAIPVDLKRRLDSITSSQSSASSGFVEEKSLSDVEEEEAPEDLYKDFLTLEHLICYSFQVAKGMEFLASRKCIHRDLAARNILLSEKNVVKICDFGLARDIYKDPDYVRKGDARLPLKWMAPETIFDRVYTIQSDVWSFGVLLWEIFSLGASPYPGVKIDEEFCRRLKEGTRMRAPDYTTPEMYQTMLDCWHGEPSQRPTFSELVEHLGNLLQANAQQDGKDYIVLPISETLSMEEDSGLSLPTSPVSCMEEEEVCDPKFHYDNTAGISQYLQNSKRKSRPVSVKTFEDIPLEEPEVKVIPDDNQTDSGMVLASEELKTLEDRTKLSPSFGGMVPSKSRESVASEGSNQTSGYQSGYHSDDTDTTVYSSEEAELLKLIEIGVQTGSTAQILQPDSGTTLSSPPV

In general, IC50 refers to the concentration that inhibits the measured activity by half. For `CCS(=O)(=O)c1ccc(OC)c(Nc2cn(-c3ccc(O)c(-c4cccnc4)c3)nn2)c1`, in assay [1] (sf9), the IC50 entry is “Not Active”.
For the molecule `CCS(=O)(=O)c1ccc(OC)c(Nc2cn(-c3cccc(-c4cccnc4)c3)nn2)c1`, the IC50 in assay [1] (read-out: IC50) is > 100 µM; in assay [2] (setting [4]) it was 12.8 µM; in assay [3] it was 11.8 µM.
Consider `CCS(=O)(=O)c1ccc(OC)c(Nc2cn(-c3cc(-c4ccccc4)nc(-c4ccccc4)n3)nn2)c1`, for which the IC50 result in assay [1] (sf9) is “Not Active”.
For `CCS(=O)(=O)c1ccc(OC)c(Nc2cn(-c3ccc(O)c(-c4cc[nH]c4)c3)nn2)c1`, the results for the concentration for half-maximal inhibition (IC50) in assay [1] (read-out: IC50), in assay [2] (setting [4]) and in assay [3] were 40.1 µM, 18.6 µM and 11.9 µM, respectively.
Take `CCS(=O)(=O)c1ccc(OC)c(Nc2cn(-c3ccc(NC(N)=O)c(-c4cccc5ccccc45)c3)nn2)c1`: the IC50 in assay [1] (read-out: IC50) is > 100 µM; in assay [2] (huh-7) it was “Not Active”; in assay [3] it was 27.9 µM.
In the case of `CCS(=O)(=O)c1ccc(OC)c(Nc2cn(-c3cccc(-c4ccccn4)c3)nn2)c1`, the IC50 in assay [1] (read-out: IC50) stood at 42 µM.
For the molecule `CCS(=O)(=O)c1ccc(OC)c(Nc2cn(-c3ccc(O)c(-c4ccccn4)c3)nn2)c1`, the values for the IC50 in assay [1] (read-out: IC50), in assay [2] (setting [4]) and in assay [3] were 6.96 µM, 17.7 µM and 13.8 µM, respectively.
